Most compounds without a hit are left out; they make up all but 2.4% or so of the library.
Rtt109 HAT inh: blocks Candida albicans Rtt109/Vps75 acetyltransferase activity; purified Rtt109/Vps75, ThioGlo CoA-SH fluorescence, 4 h; AID 540336; inhibition, % at 34.9 µM; actives 0.16% (n = 330,000); Q5AAJ8;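 active = inhibition of at least 50% in every replicate; inconclusive = best replicate reaches 50% inhibition but some replicates fall short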
Target sequence (Q5AAJ8 whole entry, looked up): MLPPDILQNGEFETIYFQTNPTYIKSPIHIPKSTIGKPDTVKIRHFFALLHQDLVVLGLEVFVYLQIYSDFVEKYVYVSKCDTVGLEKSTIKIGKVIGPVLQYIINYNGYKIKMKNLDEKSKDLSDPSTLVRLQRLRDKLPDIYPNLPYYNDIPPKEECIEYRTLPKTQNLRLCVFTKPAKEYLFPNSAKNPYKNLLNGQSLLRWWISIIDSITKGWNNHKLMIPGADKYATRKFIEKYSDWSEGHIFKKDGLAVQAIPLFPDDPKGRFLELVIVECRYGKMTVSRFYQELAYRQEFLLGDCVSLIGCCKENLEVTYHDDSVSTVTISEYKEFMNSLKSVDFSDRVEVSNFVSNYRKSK
INS-1E GSIS act: GLuc luminescence reporter in INS-1E cells, primary screen for activators of glucose-dependent secretion of insulin. INS-1E GLuc reporter insulin secretion, 2-3 h. activation, % at 16.6 µM. actives 0.61% (n = 370,000);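 active = lowest replicate activation of at least 40%, so every replicate reaches that level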;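 also: 0% = median of neutral control wells and 100% = median of IBMX positive control wells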
Cneo AK release: causes C. neoformans cell lysis; adenylate kinase release luminescence, 4 h; normalised: neutral wells 0, clomiphene wells 100; lysis activity, % at 15 µM; actives 0.2% (n = 360,000);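 active = mean lysis activity across replicates of at least 80%, whatever share of replicates individually reach that level; inactive = mean lysis activity below 80%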
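read-out = cell lysis signal | test system = log-phase Cryptococcus neoformans yeast cells | input = cells at 5 × 10^6 per mL | medium = fresh YPD growth medium | signal = luminescent adenylate kinase detection reagent | timing = 4 h at 37 °C static, read 1 h later | dosing = single dose | controls = Clomiphene as positive lysis control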
miR122 inh: blocks miR-122 activity in Huh7 sensor cells; Huh7 miR-122 Renilla luciferase sensor, 48 h; neutral wells = 0, positive control = 100; activation (reporter increase), % at 12.5 µM; actives 0.3% (n = 340,000);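 active = mean replicate activation score at least 90 and every replicate individually at or above 90; inconclusive = only one of the two criteria met; inactive = neither criterion met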;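 also: higher luciferase means less miR-122 activity so hits act as miR-122 inhibitors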
HIV Env fusion: blocks HIV Env-driven cell-cell fusion | inhibition, % at 12.3 µM | actives 1.1% (n = 360,000) | HeLa-JRFL Env/CEM21 cell fusion, luciferase;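 active = mean replicate inhibition score of at least 50 and every replicate individually at or above 50; inconclusive = only one of the two criteria met; inactive = mean below 50 and not all replicates reaching 50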;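 also: 0% = plate neutral controls and 100% = maraviroc near 300 nM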
dFosB act: activators of mouse delta FosB homodimer. actives 0.99% (n = 340,000). purified delta FosB, TAMRA-CDK5 oligo fluorescence polarization; percent of positive-control signal above neutral wells. activation, % at 25 µM;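 active = mean activation above about 17%, with every replicate also reaching it, limit read from the data, passing the limit was not always enough; inconclusive = only one of the two conditions met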
* marks the source's active call; other numbers are inactive results; i = inactive; ? = inconclusive; nt = no result given; ! = not active in a repeat; [ ] = remark or other dose.

SMILES | Rtt109 HAT inh | INS-1E GSIS act | Cneo AK release | miR122 inh | HIV Env fusion | dFosB act
O=C(Nc1cccc(F)c1)N[C@@H]1CC[C@H](CCNS(=O)(=O)c2cccc(Cl)c2)O[C@H]1CO | nt | -29 | 0 | nt | 67*[16.7 µM] | nt
CCN(CC)c1ccc(NC(=O)CSc2nc3nc(C)cc(C)c3c(=O)[nH]2)cc1 | 23 | 42* | 2 | -7 | -15 | -15
C[C@@H]1CN([C@@H](C)CO)C(=O)c2cc(NS(=O)(=O)c3ccc(F)cc3)ccc2O[C@@H](C)CCCCO[C@@H]1CN(C)Cc1ccc2c(c1)OCO2 | nt | -27 | 99* | -10[16.7 µM] | -90[16.7 µM] | nt
COCc1[nH]nc2c1C(c1ccc(Br)cc1)N(Cc1ccccc1)C2=O (stereo not given) | nt | -43 | nt | nt | -6 | nt
C[C@H](CO)N1C[C@H](C)[C@H](CN(C)C(=O)C2CC2)OCc2ccccc2-c2c(n(C)c3ccccc23)C1=O | nt | -1 | 27 | nt | 60*[16.7 µM] | nt
COc1ccc(C(CCNCc2ccc(OC(C)C)cc2)C(C)C)cc1 (stereo not given) | nt | -27 | 3 | -8 | 25 | nt
Nc1nc(CSC(=S)N2CCCCC2)nc(Nc2ccccc2)n1 | -6 | -1 | nt | nt | -8 | 3
O=[N+]([O-])c1ccc(/C=N/Nc2nc(N3CCOCC3)nc(N3CCOCC3)n2)cc1 | -5 | nt | nt | nt | nt | 4
C[C@H](CO)N1C[C@H](C)[C@@H](CN(C)S(=O)(=O)c2cccs2)Oc2c(NC(=O)Cn3cnnn3)cccc2C1=O | nt | 7 | nt | nt | nt | nt
COc1cc(-c2cc(C(=O)Nc3ccc(C)c(S(=O)(=O)N4CCOCC4)c3)c3ccccc3n2)cc(OC)c1OC | -6 | nt | 2 | nt | i | 33*
C=C(CN(C)C)C(=O)c1ccc(OC2OC(COC(C)=O)C(OC(C)=O)C(OC(C)=O)C2OC(C)=O)cc1 (stereo not given) | 3 | nt | nt | -1 | 46 | 21*
Cc1cc2nncn2c2ccccc12 | -2 | nt | -1 | 5 | -355 | -7
Cc1cccc(C)c1NC(=O)C(c1ccc(C#N)cc1)n1c(=O)c(-c2cc3ccccc3[nH]2)nc2ccccc21 (stereo not given) | nt | 15 | nt | nt | 75* | nt
Cc1cccc(NS(=O)(=O)c2cc3c4c(c2)CCC(=O)N4CCC3)c1 | 5 | -2 | nt | 181* | 0 | -17
COC(=O)c1ccc(C)c(NS(=O)(=O)c2ccc(OC)c(OC)c2)c1 | 1 | nt | 2 | 131* | -56 | -6
CCN1CCN(CC(=O)N2N=C(c3cccs3)CC2c2ccc(OC)c(OC)c2)C(=O)C1=O (stereo not given) | -15 | -6 | 1 | -2 | -6 | -7
CCS(=O)(=O)N1CCCCN2[C@H](C1)[C@@H](c1ccc(-c3ccc(C#N)cc3)cc1)[C@@H]2CO | nt | 15 | 91* | 43[16.7 µM] | nt | nt
O=C(Nc1cc(Cl)ccc1Cl)C1CC(=O)N(c2ccccc2)C1 (stereo not given) | -2 | -1 | 1 | -3 | 4 | 20*
CC1=CC(=C(C#N)C#N)C=C(C)N1CCN1CCN(C(=O)Nc2cccc(Cl)c2)CC1 | -6 | 3 | nt | nt | 9 | 30*
COc1cc2c(cc1OC)CN(C(=O)[C@H]1[C@@H]3C(=O)O[C@@H](c4ccccc4)[C@@H](c4ccccc4)N3[C@@H](c3ccccc3OCCO)[C@]13C(=O)Nc1ccc(C#CC4=CCCCC4)cc13)CC2 | nt | nt | -4 | nt | -7[16.7 µM] | nt
CCCCN(CCCNC(=S)NCCCc1cnc[nH]1)c1ccc(Br)cn1 | nt | 72* | 4 | 1 | -13 | nt
CN(C)C1=C(Cl)C(=O)N(c2ccc(Cl)c(Cl)c2)C1=O | -2 | 7 | -1 | 16 | -1 | 24*
CCNC(=O)[C@@H]1[C@@H](CO)[C@@H]2Cn3c(cccc3=O)[C@@H]2N1CC1CCCCC1 | nt | 16 | -2 | nt | 2[16.7 µM] | nt
COc1cc(C(=O)C(=O)c2ccc(O)c(OC)c2)ccc1O | 28 | 43* | 2 | nt | -4 | -2
CC[C@]1(C(=O)OC)[C@H]2C(=O)N(Cc3ccccc3)C(=O)[C@H]2[C@H]2CN=C(SCC3CC3)N21 | -1 | -17 | 2 | 3 | 81* | -1
SMILES | Rtt109 HAT inh | INS-1E GSIS act | Cneo AK release | miR122 inh | HIV Env fusion | dFosB act
CCN1/C(=C/c2ccc3cccc(C)c3[n+]2CC)Sc2ccccc21 | 34 | -34 | 1 | -31 | 59* | 66*
CCOC(=O)c1c(CS(=O)(=O)c2ccccc2)n(C)c2cc(Br)c(O)c(CN(C)C)c12 | 1 | 1 | nt | 5 | 67* | -3
Cc1ccc(C(=O)N2CCN(c3ccc(NC(=O)c4ccc5c(c4)OCCO5)cc3)CC2)cc1 | -3 | -8 | 7 | -9 | 65* | 6
N#Cc1ccc(C(C(=O)NC2CCCCC2)n2c(=O)c(-c3ccco3)nc3ccccc32)cc1 (stereo not given) | nt | -1 | nt | nt | 17 | nt
COc1ccc(NC(=O)NCCCN2CCN(c3cc(C)ccc3C)CC2)cc1 | 6 | -5 | 14 | nt | 59* | -4
Nc1nc(Cl)nc2c1ncn2C1OC(CO)C(O)C1O (stereo not given) | nt | 9 | -2 | -4 | nt | nt
COc1ccc2c3c(n(C)c2c1)[C@@H](CO)N(C(=O)Nc1ccc(F)cc1)CC31CCN(Cc2cccnc2)CC1 | nt | -23 | nt | nt | nt | nt

Screens (PubChem BioAssay)
